Measurements from ChEMBL document CHEMBL1127471, “Tricyclic analogues of acyclovir and ganciclovir. Influence of substituents in the heterocyclic moiety on the antiviral activity” (1994).
In brackets after ≈: the same amount, converted by molar mass.

How the values were obtained:
Assay type in all cases: functional
Human betaherpesvirus 5 = assay: The minimum inhibitory concentration was measured on HEL cells against Cytomegalovirus virus (AD-169 strain)
Summary of the method: (§1)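 Antiviral endpoint was the concentration reducing virus plaque formation by 50% in HEL cell cultures. Values are means of two to six independent determinations.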

Human alphaherpesvirus 3 [1] = assay: The minimum inhibitory concentration was measured on HEL cells against Varicella zoster virus (OKA strain); conditions: Human alphaherpesvirus 3, oka; summary of the method: as §1
Human alphaherpesvirus 1 [2] = assay: The minimum inhibitory concentration was measured on E6SM cells against TK+/TK-Herpes simplex virus type 1 (VMW1837 strain)
Summary of the method: (§2)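 Antiviral endpoint was the concentration reducing virus-induced cytopathicity by 50% in […] cell cultures. Values are means of two to six independent determinations.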

Human alphaherpesvirus 1 [3] = assay: The minimum inhibitory concentration was measured on E6SM cells against TK-Herpes simplex virus type 1 (B2006 strain); summary of the method: as §2
[4] = The minimum inhibitory concentration was measured against Herpes simplex virus type 1 (KOS strain) on E6SM cells; conditions: Human alphaherpesvirus 1; summary of the method: as §2
[5] = The minimum inhibitory concentration was measured on E6SM cells against Herpes simplex virus type 1 (McIntyre strain); conditions: Human alphaherpesvirus 1; summary of the method: as §2
E6SM = assay: The minimum inhibitory concentration was measured on E6SM cells for morphological alteration; conditions: Homo sapiens
Summary of the method: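 In uninfected E6SM cells, the value is the concentration giving a microscopically detectable change in normal cell morphology. Values are means of two to six independent determinations.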

Human alphaherpesvirus 3 [6] = assay: The minimum inhibitory concentration was measured on HEL cells against TK-Varicella zoster virus (YS-R strain); conditions: Human alphaherpesvirus 3, ys-r; summary of the method: as §1
Human alphaherpesvirus 1 [7] = assay: The minimum inhibitory concentration was measured on E6SM cells against Herpes simplex virus type 1 (F strain); summary of the method: as §2
HEL [8] = assay: The […] was measured on HEL cells in cell growth; conditions: Homo sapiens
Vaccinia virus = assay: The minimum inhibitory concentration was measured on E6SM cells against Vaccinia virus; conditions: Orthopoxvirus vaccinia; summary of the method: as §2
Human alphaherpesvirus 3 [9] = assay: The minimum inhibitory concentration was measured on HEL cells against Varicella zoster virus (YS strain); summary of the method: as §1
Cytomegalovirus = assay: The minimum inhibitory concentration was measured on HEL cells against Cytomegalovirus virus (Davis strain); conditions: Human betaherpesvirus 5; summary of the method: as §1
Human alphaherpesvirus 3 [10] = assay: The minimum inhibitory concentration was measured on HEL cells against TK-Varicella zoster virus (07/1 strain); summary of the method: as §1
HEL [11] = assay: The minimum inhibitory concentration was measured on HEL cells against Cytomegalovirus virus (AD-169 strain); (<100>40); conditions: Homo sapiens; summary of the method: as §1
HEL [12] = assay: The minimum inhibitory concentration was measured on HEL cells against Cytomegalovirus virus (Davis strain); (<100>40); conditions: Homo sapiens; summary of the method: as §1
HEL [13] = assay: The minimum inhibitory concentration was measured on HEL cells against Cytomegalovirus virus (Davis strain); (<400>100); conditions: Homo sapiens; summary of the method: as §1
HEL [14] = assay: The minimum inhibitory concentration was measured on HEL cells against Cytomegalovirus virus (AD-169 strain); (<400>100); conditions: Homo sapiens; summary of the method: as §1
HEL [15] = assay: The minimum inhibitory concentration was measured on E6SM cells against Vesicular stomatitis virus; conditions: Homo sapiens; summary of the method: as §2

Row | SMILES | MIC (Human betaherpesvirus 5) [µg/mL] | MIC (Human alphaherpesvirus 3 [1]) [µg/mL] | MIC (Human alphaherpesvirus 1 [2]) [µg/mL] | MIC (Human alphaherpesvirus 1 [3]) [µg/mL] | MIC [4] [µg/mL] | MIC [5] [µg/mL] | MIC (E6SM) [µg/mL] | MIC (Human alphaherpesvirus 3 [6]) [µg/mL] | MIC (Human alphaherpesvirus 1 [7]) [µg/mL] | MIC (HEL [8]) [µg/mL] | MIC (Vaccinia virus) [µg/mL] | MIC (Human alphaherpesvirus 3 [9]) [µg/mL] | MIC (Cytomegalovirus) [µg/mL] | MIC (Human alphaherpesvirus 3 [10]) [µg/mL] | MIC (HEL [11]) [µg/mL] | MIC (HEL [12]) [µg/mL] | MIC (HEL [13]) [µg/mL] | MIC (HEL [14]) [µg/mL] | MIC (HEL [15]) [µg/mL]
1 | Cc1cnc2nc3c(c(O)n12)NCN3COCCO | > 50 | > 50 | > 120 | > 50 | 2.1 (≈ 7.92 µM) | 0.5 (≈ 1.88 µM) | > 100 | > 50 | 0.1 (≈ 0.377 µM) | > 200 | > 150 | > 50 | > 50 | > 50 |  |  |  |  | 
2 | OCCOCN1CNc2c1nc1nc(-c3ccc(Br)cc3)cn1c2O |  | 1 (≈ 2.46 µM) | > 70 |  | 0.6 (≈ 1.48 µM) | 0.2 (≈ 0.492 µM) | ≥ 70 | 230 (≈ 566 µM) | 2 (≈ 4.92 µM) | > 200 | > 70 | 4 (≈ 9.85 µM) |  | 125 (≈ 308 µM) | > 40 | > 40 |  |  | 
3 | CC(C)(C)c1cn2c(O)c3c(nc2n1)N(COCCO)CN3 |  | 1 (≈ 3.25 µM) | > 125 |  | 4.5 (≈ 14.6 µM) | 2 (≈ 6.51 µM) | > 250 | 127 (≈ 413 µM) | 4 (≈ 13 µM) | 167 (≈ 543 µM) | > 250 | 2.2 (≈ 7.16 µM) |  | 40 (≈ 130 µM) |  |  | > 100 | > 100 | > 125
4 | Cc1cn2c(O)c3c(nc2n1)N(COC(CO)CO)CN3 | > 50 | 1 (≈ 3.39 µM) | 1.6 (≈ 5.42 µM) | 31 (≈ 105 µM) | 0.015 (≈ 0.0508 µM) | 0.02 (≈ 0.0677 µM) | > 175 | 15 (≈ 50.8 µM) | 0.005 (≈ 0.0169 µM) | > 200 | > 175 | 12 (≈ 40.6 µM) | > 50 | 15 (≈ 50.8 µM) |  |  |  |  | 
5 | CC(C)(C)c1cn2c(O)c3c(nc2n1)N(COC(CO)CO)CN3 | > 50 | 5 (≈ 14.8 µM) | 0.7 (≈ 2.07 µM) | > 70 | 0.035 (≈ 0.104 µM) | 0.1 (≈ 0.296 µM) | > 175 | 50 (≈ 148 µM) | 0.1 (≈ 0.296 µM) | > 200 | > 135 | > 20 | > 50 | 50 (≈ 148 µM) |  |  |  |  | 
6 | Cc1cn2c(O)c3c(nc2n1)N(COCCO)C(Br)N3 (centres undefined) |  | 215 (≈ 625 µM) | > 125 |  | 95 (≈ 276 µM) | 150 (≈ 436 µM) | > 250 | 185 (≈ 538 µM) | 150 (≈ 436 µM) | > 200 | > 250 | 220 (≈ 639 µM) |  | 180 (≈ 523 µM) |  |  | > 100 | > 100 | 
7 | OCCOCN1CNc2c1nc1nc(-c3ccccc3)cn1c2O |  | 1.3 (≈ 3.97 µM) | > 70 |  | 0.4 (≈ 1.22 µM) | 0.2 (≈ 0.611 µM) | > 100 | 67 (≈ 205 µM) | 0.7 (≈ 2.14 µM) | 45 (≈ 137 µM) | > 100 | 1.4 (≈ 4.28 µM) | 166 (≈ 507 µM) | 67 (≈ 205 µM) |  |  |  | > 100 | 
8 | OCC(CO)OCN1CNc2c1nc1nc(-c3ccccc3)cn1c2O | 20 (≈ 56 µM) | 0.4 (≈ 1.12 µM) | 0.5 (≈ 1.4 µM) | > 30 | 0.02 (≈ 0.056 µM) | 0.005 (≈ 0.014 µM) | > 175 | 1 (≈ 2.8 µM) | 0.005 (≈ 0.014 µM) | > 200 | > 90 | 3 (≈ 8.39 µM) | 7 (≈ 19.6 µM) | 3 (≈ 8.39 µM) |  |  |  |  | 
